The full list was thinned out, with hits kept by preference.
H69AR inhibit: proliferation blockers of H69AR lung cancer cells, primary screen, cell-based, human, 86K library. viability, % at 10 µM. H69AR lung tumor viability, ATP luminescence, 72 h; stronger effect = lower value. 6% of 85,000 active;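 active = viability at or below 40%; inactive = viability above 40%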;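 note: multidrug resistant small cell line overexpressing MRP-1 efflux transporter; 100% = mean luminescence of untreated control wells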
Fibroblast inh: antiproliferative effect on LL 47 fibroblasts – human, LL 47 cells, CellTiter-Glo luminescence, primary screen; LL 47 human lung fibroblast viability, ATP luminescence; stronger effect = lower value; viability, % at 10 µM; 1.1% of 85,000 active;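 active = viability at or below 50% in the single dose screen; inactive = viability above 50%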;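 note: compound exposure lasted 72 h before the ATP readout; 100% = median luminescence of untreated cell-only wells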
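Test system: LL 47 human lung fibroblasts / Incubation: 72 h compound exposure at 37 °C after overnight plating / Technique: luminescent ATP detection, CellTiter-Glo / Compound dosing: 0.1% DMSO in all compound wells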
bCat KO growth: primary screen for growth suppressors in beta-catenin knockout HCT116 cells (colon tumor, human) | viability, % at 10 µM | 1.5% of 140,000 active | HCT116 beta-catenin knockout viability, CellTiter-Glo, 60 h; stronger effect = lower value;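 active = viability at or under a set limit, the compound median less 4 SD, cut at about 6% in these data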;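 note: 0% = Hyamine 1622 control at 20 µM and 100% = untreated cell control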
HCT116 PTEN-null: growth suppression of PTEN-null HCT116, primary screen, cell-based, CellTiter-Glo. 1.2% of 140,000 active. viability, % at 10 µM. HCT116 PTEN-null viability, 60 h; stronger effect = lower value;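 active = viability at or below a set limit, 4 SD under the median of all tested compounds, cut at about 3.7% in these data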;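 note: PTEN knockout HCT116 line with beta catenin targeted HCT116 as companion control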
HUVEC inhibit: inhibitors of HUVEC proliferation, primary screen, cell-based, 384-well; CellTiter-Glo luminescence, 72 h; stronger effect = lower value; viability, % at 10 µM (by protocol); 1.1% of 86,000 active; AID 648, 2007;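 active = viability at or below 30%; inactive = viability above 30%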;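 note: 100% = median luminescence of DMSO-only cell control wells on each plate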
An asterisk follows results filed as active.

For COc1cc(Nc2ccccc2Cl)c([N+](=O)[O-])nc1[N+](=O)[O-] the results were H69AR inhibit 16.6*, Fibroblast inh 86.0, bCat KO growth 53.5, HCT116 PTEN-null 48.3 and HUVEC inhibit 70.8.
For O=C1C=C(O)CC(c2ccco2)C1 (stereo not drawn) the results were H69AR inhibit 92.6, Fibroblast inh 97.8, bCat KO growth 95.8, HCT116 PTEN-null 110.4 and HUVEC inhibit 90.3.
`NS(=O)(=O)c1ccc(S(=O)(=O)N2CCCC2)cc1` gave H69AR inhibit 102.0, Fibroblast inh 104.3, bCat KO growth 102.0, HCT116 PTEN-null 92.4 and HUVEC inhibit 106.2.
For COc1ccc2nc(NCc3ccccc3)[nH]c2c1 the results were H69AR inhibit 19.7*, Fibroblast inh 67.2, bCat KO growth 21.4, HCT116 PTEN-null 31.0 and HUVEC inhibit 54.0.
CN1CCN(c2ccccc2NC(=O)COc2ccc(Br)cc2)CC1 was read as H69AR inhibit 86.5, Fibroblast inh 95.8, bCat KO growth 90.5 and HUVEC inhibit 84.6.
For COc1ccccc1-n1cnc2cc(NCc3ccco3)ccc21 the results were H69AR inhibit 23.1*, Fibroblast inh 53.7, bCat KO growth 12.4, HCT116 PTEN-null 15.2 and HUVEC inhibit 63.6.
`CN(C)c1ccc(C(=O)c2ccc(N(C)C)c(N)c2)cc1N` gave H69AR inhibit 21.6*, Fibroblast inh 85.2, bCat KO growth 77.8, HCT116 PTEN-null 87.2 and HUVEC inhibit 78.2.
CCn1cc(C(=O)Nc2nncs2)c(=O)c2cc(F)c(N3CCN(C(=O)c4ccco4)CC3)cc21 was read as H69AR inhibit 71.7, Fibroblast inh 105.5 and HUVEC inhibit 80.2.
`CCC1CCc2c(sc3nc(SCC(=O)NCc4ccco4)n(-c4ccccc4)c(=O)c23)C1` (stereo not drawn) gave H69AR inhibit 3.0*, Fibroblast inh 64.3, bCat KO growth 80.9, HCT116 PTEN-null 78.9 and HUVEC inhibit 37.6.
`Cc1nn(-c2nc3ccccc3[nH]2)c(N)c1-c1ccccc1` gave H69AR inhibit 19.9*, Fibroblast inh 68.6, bCat KO growth 13.2, HCT116 PTEN-null 7.3 and HUVEC inhibit 79.5.
CCCCn1c(=N)n(CC(O)COc2cccc(C)c2)c2ccccc21 (stereo not drawn) was read as H69AR inhibit 1.6*, Fibroblast inh 70.0, bCat KO growth 1.7*, HCT116 PTEN-null 1.5* and HUVEC inhibit 87.4.
CC(Sc1nnnn1-c1ccc(Cl)cc1)C(=O)NCC(=O)Nc1ccc(F)c(F)c1F (stereo not drawn) was read as bCat KO growth 83.1 and HCT116 PTEN-null 72.9.
Cc1noc(C)c1CSc1nc2sc(C)c(C)c2c(=O)n1-c1ccccc1 was read as H69AR inhibit 59.1, Fibroblast inh 85.1, bCat KO growth 55.2, HCT116 PTEN-null 59.1 and HUVEC inhibit 69.0.
For CCN(CC)S(=O)(=O)c1ccc(NC(=O)C2CCCN(C(=O)c3ccc(Cl)cc3)C2)cc1 (stereo not drawn) the results were bCat KO growth 76.1 and HCT116 PTEN-null 65.0.
CC(C)OC(=O)c1cccc(NC(=O)c2ccccc2)c1 was read as H69AR inhibit 30.3*, Fibroblast inh 101.0, bCat KO growth 79.0, HCT116 PTEN-null 87.5 and HUVEC inhibit 85.2.
For CCn1nnc(-c2ccccc2NS(=O)(=O)c2ccc(S(=O)(=O)N(C)C3CCCCC3)cc2)n1 the results were H69AR inhibit 52.2, Fibroblast inh 76.8, bCat KO growth 63.0, HCT116 PTEN-null 69.8 and HUVEC inhibit 89.6.
For COc1ccccc1N1CCN(CC(=O)Nc2sccc2C#N)CC1 the results were bCat KO growth 87.8 and HCT116 PTEN-null 85.8.
For CCN(C(=O)COC(=O)c1cc(-c2cccc3ccccc23)nc2ccccc12)C1CCS(=O)(=O)C1 (stereo not drawn) the results were bCat KO growth 93.0 and HCT116 PTEN-null 101.8.
`CC(C)c1cc(C(=O)NNC(=S)NCc2ccco2)c(O)c(C(C)C)c1` gave bCat KO growth 52.5 and HCT116 PTEN-null 50.6.
For CCSCCc1nnc(NC(=O)Nc2cccc(C(F)(F)F)c2)s1 the results were bCat KO growth 4.5* and HCT116 PTEN-null 3.7*.
Screening O=[N+]([O-])c1cccnc1N1CCC(c2cc(-c3ccc(Cl)cc3Cl)n[nH]2)CC1 returned H69AR inhibit 84.4, Fibroblast inh 106.6, bCat KO growth 69.9, HCT116 PTEN-null 51.4 and HUVEC inhibit 51.6.
Screening COc1ccc(C(=O)n2c(SC)nc3cc4c(cc32)OCCO4)cc1 returned bCat KO growth 105.4 and HCT116 PTEN-null 88.8.
Screening Cc1cc(C)c2c(n1)nn1c(NCCN3CCOCC3)cc(C)nc21 returned H69AR inhibit 87.5, Fibroblast inh 105.3, bCat KO growth 90.0, HCT116 PTEN-null 88.0 and HUVEC inhibit 94.0.
Screening O=c1n(-c2ccccc2)c(=O)n(Cc2ccccn2)n1Cc1ccccn1 returned H69AR inhibit 72.9, Fibroblast inh 91.7, bCat KO growth 99.5, HCT116 PTEN-null 107.6 and HUVEC inhibit 85.7.
`COc1ccc(/C=C/C(=O)NCCn2c(C)cc3ccccc32)cc1OC` gave bCat KO growth 70.8 and HCT116 PTEN-null 67.8.
`CCOC(=O)Cn1c(=O)c(-c2ccccc2NCc2ccccc2)nc2ccccc21` gave H69AR inhibit 27.6*, Fibroblast inh 73.9 and HUVEC inhibit 56.7.
Screening COc1cc(SC#N)ccc1N=Cc1c(C)[nH]n(-c2ccc(C)c(C)c2)c1=O returned bCat KO growth 0.8* and HCT116 PTEN-null 0.3*.
Screening CC(=O)c1nn(-c2cccc(Br)c2)cc1C(=O)c1ccc2ccccc2c1 returned bCat KO growth 3.7* and HCT116 PTEN-null 4.0.
CC1=CC(C)(C)N(S(=O)(=O)c2ccc(C)cc2)c2ccc(C)cc21 was read as H69AR inhibit 21.6*, Fibroblast inh 52.8, bCat KO growth 15.2, HCT116 PTEN-null 16.7 and HUVEC inhibit 65.5.
Screening NC(=O)Cc1ccc(Nc2nnc(-c3ccc(O)cc3)c3ccccc23)cc1 returned bCat KO growth 89.8 and HCT116 PTEN-null 103.9.
Cc1noc2nc(-c3cccs3)cc(-c3nnc4n3CCCCC4)c12 was read as H69AR inhibit 82.9 and HUVEC inhibit 94.4.
For C=CCn1c(=NC(=O)c2ccc(S(=O)(=O)N3CCc4ccccc4C3)cc2)sc2cc(S(N)(=O)=O)ccc21 the results were bCat KO growth 1.4* and HCT116 PTEN-null 1.7*.
Cc1[nH]n(-c2ccccc2)c(=O)c1/C=N/NC(=O)COc1ccccc1[N+](=O)[O-] was read as bCat KO growth 24.0 and HCT116 PTEN-null 16.0.
